# Measurements collected from several papers.
# Each line is one published result; the experiments were not run side by side.
Structure (SMILES),target or system,test,system,setting,quantity,result
Nc1ccc(/C=C/C(=O)N2CCc3c(oc4c(-c5ccc(F)cc5)cc(-c5ccc(C(=O)N6C[C@@H]7[C@H](C6)C7(F)F)nn5)cc34)C2)cn1,ASPC1,"cell growth or viability, CCK-8",,72 h,IC50,260 nM
C[C@@H]1[C@H](O)[C@@H](C)/C=C/C=C/C=C/C=C/C=C/C=C/C=C/[C@H](O[C@@H]2O[C@H](C)[C@@H](O)[C@H](N)[C@@H]2O)C[C@@H]2O[C@](O)(C[C@@H](O)C[C@@H](O)[C@H](O)CC[C@@H](O)C[C@@H](O)CC(=O)O[C@H]1C)C[C@H](O)[C@H]2C(=O)O,Nakaseomyces glabratus,"microbial growth, broth dilution",ATCC2001,24 h,MIC,4 µg/mL
C=C(F)C(=O)N1CCN(c2nc(OC[C@@H]3CCCN3C)nc3c2CCN(c2cccc4cccc(Cl)c24)C3)C[C@@H]1CC#N,SW756,"cell growth or viability, ATP luminescence",,,IC50,888 nM
CC(C)=CCCC(C)=CC=O (mixture of isomers),Cryptococcus neoformans,"microbial killing, broth dilution",,clinical isolate,MFC,1600 µg/mL
C=CC(=O)N1CCN(c2nc(=O)n(-c3c(C)ccnc3C(C)C)c3nc(-c4c(O)cccc4F)c(F)cc23)[C@@H](C)C1,ASPC1,"cell growth or viability, ATP luminescence",,,IC50,> 10000 nM
Cc1nn(-c2ccccc2)c2c1C(c1ccc([N+](=O)[O-])cc1)N(C(=O)c1ccncc1)N2 (stereo not shown),Cryptococcus neoformans,microbial growth,,clinical isolate,MIC,64 µg/mL
O=C1C(Br)=C(Br)C(=O)c2ccccc21,Nakaseomyces glabratus,"microbial growth, broth dilution",ATCC2001,24 h,MIC,6.25 µg/mL
Cc1nn(-c2ccccc2)c2c1C(c1ccco1)N(C(=O)c1ccncc1)N2 (stereo not shown),Cryptococcus neoformans,microbial growth,,clinical isolate,MIC,2 µg/mL
Cc1c(C(=O)O)ccc2c3n(nc12)[C@@H]1[C@H](C3)N(CC2CC2)[C@@]2(C(=O)Nc3cc(Cl)ccc32)[C@H]1c1cccc(Cl)c1F,SW982,"cell growth or viability, resazurin",,,GI50,0.34 nM
Cc1nn(-c2ccccc2)c2c1C(c1cncs1)N(C(=O)c1ccncc1)N2 (stereo not shown),Cryptococcus neoformans,microbial growth,,clinical isolate,MIC,64 µg/mL
CO[C@]12C[C@@H](COC(=O)c3cncc(Br)c3)CN(C)[C@@H]1Cc1cn(C)c3cccc2c13,CNE-2,"cell growth or viability, MTT",,48 h,IC50,12900 nM
COc1ccc(C2c3c(C)nn(-c4ccccc4)c3NN2C(=O)c2ccncc2)cc1 (stereo not shown),Cryptococcus neoformans,microbial growth,,clinical isolate,MIC,> 100 µg/mL
C=CC(=O)NC1CCN(c2ncc3ncnc(Nc4ccc(Oc5ccc6c(c5)ncn6C)c(C)c4)c3n2)CC1,LUDLU-1,cell growth or viability,,,EC50,6210 nM
